Laboratory results reported in the EternaBench riboswitch data.

Test system: MS2 coat protein
Assay: apparent Kd, MS2 coat protein; higher = weaker binding; RNA-MaP array; tryptophan 2.4 mM where present
Summary of the method: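 Each design was made on Illumina sequencing-chip clusters by stalled E. coli RNA polymerase and titrated with SNAP-549-labelled MS2 coat protein from 0.7 or 1.5 nM, doubling to 3 µM, in the absence and then the presence of constant ligand. The buffer was 100 mM Tris-HCl pH 7.5, 80 mM KCl, 4 mM MgCl2, BSA, DTT, yeast tRNA and Tween-20. The apparent Kd is the median of filtered per-cluster fits of binding curves, with green signal normalised to red-channel RNA signal and control-cluster median Fmax.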

[1] = designed as: OFF switch for tryptophan, no ligand
[2] = ligand present: tryptophan, designed as: OFF switch for tryptophan
[3] = designed as: ON switch for tryptophan, no ligand
[4] = ligand present: tryptophan, designed as: ON switch for tryptophan

Sequence | apparent Kd [1] [nM] | apparent Kd [2] [nM] | apparent Kd [3] [nM] | apparent Kd [4] [nM]
UUCAGCUAGUCGGCCGCCACUACAUGAGGAUCACCCAUGUCGGUCCUCACUGCUUCGGCAGUGUGUAGGACCGGGACUAGCUGAG | 72.3 | 720 |  | 
CGCCACUCGAGUGAUCCUCACGAGUGGCUACGAGGACCGGUACGGCCGCCACUCGAAUUAACAUGAGGAUCACCCAUGUAAUCUA |  |  | 56.7 | 27.7
ACCUGCGUUUGAUUCUAUCAGACGCAGGUUCGAGGACCGGUACGGCCGCCACUCGGACAUGAGGAUCACCCAUGUUUGACAUGGG | 64.5 | 211 |  | 
AACAUGAGGAUCACCCAUGUGUCCUCGAAACGAGGACCGGUACGGCCGCCACUCGAAUAAGGUGUUGACGAAAAGUCAGCACCAA | 274 | 501 |  | 
UGUAUUACGAAAGUAGUACAUCGUGUUCGACGAGGACCGGUACGGCCGCCACUCGGACAUGAGGAUCACCCAUGUAGCGAAAGCU |  |  | 158 | 256
GCUACAUGAGGAUCACCCAUGUAUGCGAGCCGAGGACCGGUACGGCCGCCACUCGCUUAACAUGAGGAUCACCCAUGUUUCUCGG |  |  | 169 | 125
CUCAUCCACGCGGCCGCCACUAUAUUGUGGUGUGAGUGUGACGUAUUACAUGAGGAUCACCCAUGUAGGACCGGGCGUGGAUGAG | 34.6 | 308 |  | 
GAGUCCGCGGCGGCCGCCACUCGCGAUAUAACAUGAUAUCAGGACAUGAGGAUCACCCAUGUCACGAGGACCGGGCCGAUCCUCA |  |  | 28 | 17.6
AGACUUCGCAUAGGAAAACUAUGUGAAGUCCGAGGACCGGUACGGCCGCCACUCGUCCUCACAUGAGGAUCACCCAUGUAAAUAA | 22.2 | 29.1 |  | 
AUAUAUACAUGAGGAUCACCCAUGUUAUUUCGAGGACCGGUACGGCCGCCACUCGAUAGAGUGGAAGUAACAUUUGUUAGAUGAU |  |  | 15.7 | 15.4
UAUUAUCAGUCGGCCGCCACUGUCACAUGAGGAUCACCCAUGUAACUUGGGUUAUAUUUAAUAUACAGGACCGGGACAAAGGCUA | 58.6 | 115 |  | 
AACUUCGCAUAGGAAAACUAUGUGAAGAAUCGAGGACCGGUACGGCCGCCACUCGUCCUCAACAUGAGGAUCACCCAUGUAAUAA | 18.9 | 34.8 |  | 
UGUCAGCGAAAGUUGACAUGUCUUGCUGGUCGAGGACCGGUACGGCCGCCACUCGAUCUCUCGCACAUGAGGAUCACCCAUGUUG |  |  | 12.6 | 13.4
UGUCAGCGAAAGUUGACAUGUCUUACCGGUCGAGGACCGGUACGGCCGCCACUCGAUCACUCGCACAUGAGGAUCACCCAUGUUG |  |  | 18.9 | 14.3
CCUAUGCAGUCGGCCGCCACUGAUAACGUUAUCGUUACCUCAGAAACAUGAGGAUCACCCAUGUACAGGACCGGGACUGUAUAGG | 12.8 | 15.3 |  | 
GAACAGUCGGACAUGAGGAUCACCCAUGUGCGAGGACCGGUACGGCCGCCACUCGACAAGGGCGGUCCCGAAGCGAACAUACGCG | 23.8 | 14.7 |  | 

Sequence | apparent Kd [1] [nM] | apparent Kd [2] [nM] | apparent Kd [3] [nM] | apparent Kd [4] [nM]
GGGAGGUAGGCGGCCGCCACUGAUUUUCAUAUAUAUAUAACAUGAGGAUCACCCAUGUAGAUAUGCAGGACCGGGCCUGUUUUUU |  |  | 23.9 | 19.3
AUAAAUAAUAAAUAAAAUAAAAUGGGUGAACGAGGACCGGUACGGCCGCCACUCGGACAUGAGGAUCACCCAUGUCCAUGUGAAA | 19.5 | 46.1 |  | 
GGAGUAGGAAACUAUUCCAAUCCUCGUGAACGAGGACCGGUACGGCCGCCACUCGAUAAUUAAUAACAUGAGGAUCACCCAUGUA | 83.7 | 121 |  | 
GGUUACUCUACGGCCGCCACUGAACAUGAGGAUCACCCAUGUAAUGUUCAGUAGUCUUUAGACAACAGGACCGGGUAGUGUAACC |  |  | 228 | 215
UGCAUUAUACAUGGAUCACCCAUGUAGACACGAGGACCGGUACGGCCGCCACUCGGAAGAGGGAACAUGAGGAUCACCCAUGUGA |  |  | 52.5 | 51.5
AUUAAUAAUAUGUAGACGGCGGAGACGAGACGAGGACCGGUACGGCCGCCACUCGUGUUAGUUAACAUGAGGAUCACCCAUGUUA |  |  | 12.5 | 12.8
GCAUCCUAGUCGGCCGCCACUGCAUCACCAGUGGCAGGUGAUCAACAUGAGGAUCACCCAUGUAGCAGGACCGGGACUAGGAUGC |  |  | 135 | 43.7
UGUCAUGGAAACAUGACAGGUCUUACCGGUCGAGGACCGGUACGGCCGCCACUCGAUUGGUGGCACAUGAGGAUCACCCAUGUUA |  |  | 29 | 26.7
AGCCACUCGAGUGAUCCUCACGAGUGGCUACGAGGACCGGUACGGCCGCCACUCGAAUUAACAUGAGGAUCACCCAUGUAAUCAU |  |  | 31.5 | 111
GUCCUCAUGACGGCCGCCACUAAACAUGAGGAUCACCCAUGUAAUGAUCCAUUAAAUGAUAAUAGUAGGACCGGGUCAAAAUAAA |  |  | 477 | 669
UUCGUAUUGUCGGCCGCCACUGCAACAUGAGGAUCACCCAUGUAAAUUUGGGAGUAGUUAUAUUACAGGACCGGGACAAUAGUAA | 102 | 139 |  | 
UGUCAGCGAAAGUUGACAUGUCUUACCGGUCGAGGACCGGUACGGCCGCCACUCGAUCACUCGCACAUGAGGAUCACCCAUGUCG |  |  | 12.4 | 11.7
AACAUGAGGAUCACCCAUGUGUCCUCGAAACGAGGACCGGUACGGCCGCCACUCGACGUAUGUUGACGAAAAGUCAGCAUACGAA | 281 | 885 |  | 
AGAUUCGACACGGCCGCCACUUUCAGUGGCUGGUCACAUGGUGCACAUGAGGAUCACCCAUGUGGAAGGACCGGGUGUUGAGUCU | 28 | 91.9 |  | 
AGAUUCGACACGGCCGCCACUCGUGACGGAUUUCCGAGUGUCGAACAUGAGGAUCACCCAUGUACGAGGACCGGGUGUUGAGUCU | 74.7 | 499 |  | 
